In brackets after ≈: the same amount, converted by molar mass.
Tests used:
A549 = experiment: Cytotoxicity against human A549 cells; type: cell-based
Dihydrofolate reductase [1] = molecular target: T1, Dihydrofolate reductase (Homo sapiens, UniProt P00374); experiment: Inhibition of human DHFR
T1 sequence (P00374 whole entry): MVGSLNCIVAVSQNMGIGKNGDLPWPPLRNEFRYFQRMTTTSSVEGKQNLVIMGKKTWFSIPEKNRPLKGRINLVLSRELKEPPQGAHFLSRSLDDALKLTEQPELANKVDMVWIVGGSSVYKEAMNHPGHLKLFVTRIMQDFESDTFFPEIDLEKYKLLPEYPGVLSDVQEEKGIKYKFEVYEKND

Dihydrofolate reductase [2] = molecular target: T2, Dihydrofolate reductase (Mycobacterium tuberculosis, UniProt P9WNX1); experiment: Inhibition of Mycobacterium tuberculosis H37Rv DHFR expressed in Escherichia coli assessed as reduction in consumption of NADPH using DHF as substrate by fluorescence method
T2 sequence (P9WNX1 whole entry): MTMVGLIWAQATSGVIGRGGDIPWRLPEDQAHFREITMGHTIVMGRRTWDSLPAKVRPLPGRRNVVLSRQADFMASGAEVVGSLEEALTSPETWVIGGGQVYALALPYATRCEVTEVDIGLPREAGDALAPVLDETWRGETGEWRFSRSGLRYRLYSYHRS

[3] = test system: Mycobacterium tuberculosis; experiment: Antimycobacterial activity against Mycobacterium tuberculosis H37Rv infected in human THP1 cells after 5 days by Steady-Glo luminescence assay; type: functional; conditions: 120 h
Dihydrofolate reductase [4] = molecular target: T1, Dihydrofolate reductase; experiment: Inhibition of human DHFR assessed as reduction in consumption of NADPH using DHF as substrate by fluorescence method
Dihydrofolate reductase [5] = molecular target: T2, Dihydrofolate reductase; experiment: Inhibition of Mycobacterium tuberculosis H37Rv DHFR expressed in Escherichia coli BL21(DE3) assessed as reduction in consumption of NADPH using DHF as substrate preincubated for 1 min followed by DHF addition and measured for 2 mins by spectrophotometric method
[6] = test system: Mycobacterium tuberculosis; experiment: Antimycobacterial activity against GFP-fused Mycobacterium tuberculosis H37Rv after 7 days BacTiter-Glo assay; type: functional; conditions: 168 h
Dihydrofolate reductase [7] = molecular target: T2, Dihydrofolate reductase; experiment: Inhibition of Mycobacterium tuberculosis His-tagged DHFR assessed as reduction in consumption of NADPH using DHF as substrate measured every 30 secs over 6 mins by spectrophotometric method
Dihydrofolate reductase [8] = molecular target: T2, Dihydrofolate reductase; experiment: Inhibition of Mycobacterium tuberculosis H37Rv DHFR assessed as reduction in consumption of NADPH using DHF as substrate incubated for 3 mins measured for 2 mins by spectrophotometric method
[9] = test system: Mycobacterium tuberculosis; experiment: Antimycobacterial activity against Mycobacterium tuberculosis H37Rv by resazurin dye based two-fold dilution assay; type: functional
[10] = Cytotoxicity against African green monkey Vero cells by MTT assay; type: cell-based; conditions: chlorocebus sabaeus
Dihydrofolate reductase [11] = molecular target: T1, Dihydrofolate reductase; experiment: Inhibition of human DHFR assessed as reduction in consumption of NADPH using DHF as substrate incubated for 3 mins measured for 2 mins by spectrophotometric method
[12] = Half life in male rat liver microsomes at 3 uM preincubated for 5 mins followed by NADPH addition measured up to 45 mins by LC-MS/MS analysis; type: ADME, microsome
In short: (§1)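 Compound (final 3 µM) was incubated with male or female rat liver microsomes (0.3 mg protein/mL) in 0.1 M phosphate pH 7.4. After a 5 min pre-incubation at 37 °C, NADPH (final 1 mM) was added to start the reaction. Samples were taken at 0, 5, 10, 15, 30 and 45 min and the remaining compound was quantified by LC-MS.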

[13] = Selectivity index, ratio of IC50 for inhibition of recombinant human DHFR to IC50 for inhibition of Mycobacterium tuberculosis His-tagged DHFR
In short: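 Spectrophotometric DHFR assay at room temperature in 0.15 M potassium phosphate, pH 7, with 50 µM DHF, 60 µM NADPH and 1.5 × 10^-3 units recombinant human DHFR or 0.3 ng/mL recombinant Mtb DHFR, plus serial inhibitor concentrations in DMSO. NADPH use is followed at 340 nm every 30 s for 6 min. Slope versus uninhibited gives % inhibition, and IC50 comes from log-dose curves. SI = human IC50 / Mtb IC50.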

[14] = test system: Mycobacterium tuberculosis; experiment: Antimycobacterial activity against Mycobacterium tuberculosis H37Rv after 10 days by broth dilution method; type: functional; conditions: 240 h
In short: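 Broth microdilution. Mid-log cultures (OD600 0.4–0.6) were diluted and added to 2-fold serial compound dilutions in DMSO, giving a final 5 × 10^5 CFU/mL in 7H9-albumin-dextrose-catalase-glycerol-Tween 80. Plates were sealed and incubated at 37 °C for 10 days with shaking at 80 rpm. OD600 was read; MIC50 and MIC90 are the lowest concentrations giving 50% and 90% growth inhibition. Rifampicin and DMSO served as controls. Means of 3 independent experiments.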

Dihydrofolate reductase [15] = molecular target: T1, Dihydrofolate reductase; experiment: Inhibition of recombinant human DHFR assessed as reduction in consumption of NADPH using DHF as substrate measured every 30 secs over 6 mins by spectrophotometric method
[16] = Hemolytic activity in human RBC after 24 hrs; type: ADME, cell-based, Erythrocyte; conditions: red blood cells (erythrocytes), read-out: LC50
In short: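 Red blood cells were PBS-washed and resuspended at 10^6/mL, then incubated 24 h with compound. After centrifugation at 1000 g for 10 min, supernatant absorbance was read at 540 nm. PBS served as the negative control and 0.1% Triton X-100 as the positive control. Reported as LC50.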

[17] = Half life in female rat liver microsomes at 3 uM preincubated for 5 mins followed by NADPH addition measured up to 45 mins by LC-MS/MS analysis; type: ADME, microsome; in short: as §1
[18] = Aqueous solubility of compound in pH 7.4 solution after 90 mins by UV method; type: physicochemical; conditions: aqueous solution pH 7.4, pH 7.4
In short: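 Compound was diluted from a 10 mM DMSO stock to final 3.13–100 µM in 45 mM ethanolamine/potassium dihydrogen phosphate/potassium acetate buffer, pH 7.4. After 90 min at room temperature the solution was filtered and diluted with acetonitrile and buffer. Absorbance was read at 330 nm.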

[19] = Cytotoxicity against human HepG2 cells assessed as reduction in cell viability by MTS assay; type: cell-based
In short: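 HepG2 cells were grown in DMEM with 10% heat-inactivated FBS at 37 °C and 5% CO2, then exposed to 2-fold serially diluted compound. Viability was read by MTS absorbance at 490 nm. CC50 is the concentration giving a 50% viability drop, taken from the absorbance-versus-concentration plot. Triton X-100 was the positive control. Means of 3 independent experiments.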

[20] = Selectivity index, ratio of CC50 for cytotoxicity against human HepG2 cells to MIC90 for antimycobacterial activity against Mycobacterium tuberculosis H37Rv; type: toxicity, cell-based; conditions: HepG2 cells versus Mycobacterium tuberculosis H37Rv, read-out: Selectivity Index
In short: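 H37Rv grown to mid-log (OD600 0.4–0.6), 5 × 10^5 CFU/mL, in supplemented 7H9 with 2-fold compound dilutions (DMSO), 10 days at 37 °C shaken. MIC90 is the lowest concentration giving 90% inhibition by OD600. HepG2 cells in DMEM/10% FBS are exposed to 2-fold dilutions, and CC50 (50% viability loss) is read by MTS absorbance at 490 nm. SI = CC50/MIC90. Means of 3 independent experiments.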

[21] = Intrinsic clearance in male rat liver microsomes at 3 uM preincubated for 5 mins followed by NADPH addition measured up to 45 mins by LC-MS/MS analysis; type: ADME, microsome; conditions: read-out: CLH; in short: as §1
[22] = Intrinsic clearance in female rat liver microsomes at 3 uM preincubated for 5 mins followed by NADPH addition measured up to 45 mins by LC-MS/MS analysis; type: ADME, microsome; conditions: read-out: CLH; in short: as §1

Compound `NC1=NC2(CCCCC2)N(Cc2ccc(Cl)cc2)C(N)=N1` has an IC50 (A549) of over 100 µM and an IC50 (Dihydrofolate reductase [1]) of over 100 µM.
In the case of `Cc1c(Cc2ccccc2Br)cnc2nc(N)nc(N)c12`, the IC50 (Dihydrofolate reductase [2]) is reported as 8.2 nM, the MIC90 [3] is reported as 1.3 µM (≈ 0.447 µg/mL) and the IC50 (Dihydrofolate reductase [4]) is reported as 7.6 nM.
Compound `COC(=O)CC[C@H](NC(=O)c1ccc(N(C)Cc2cnc3nc(N)nc(N)c3n2)cc1)C(=O)OC` has an IC50 (Dihydrofolate reductase [5]) of 50 nM and an MIC90 [6] of 0.2 to 0.4 µM (≈ 0.0965 to 0.193 µg/mL).
Work on `Cl.NC1=NC2(CCCCC2)N(Cc2cn(CCCCCOc3ccc4oc(=O)ccc4c3)nn2)C(N)=N1` yielded an IC50 (Dihydrofolate reductase [7]) of over 100000 nM.
Work on `CCOC(=O)CC[C@H](NC(=O)c1ccc(N(C)Cc2cnc3nc(N)nc(N)c3n2)cc1)C(=O)OCC` yielded an IC50 (Dihydrofolate reductase [5]) of 30 nM and an MIC90 [6] of 0.6 µM (≈ 0.306 µg/mL).
In the case of `Nc1nc(N)nc(-c2ccc(OCc3cccc(Cl)c3)cc2)n1`, the IC50 (Dihydrofolate reductase [8]) is reported as 5.62 µM, the MIC [9] is reported as 1.57 µM (≈ 0.515 µg/mL) and the CC50 [10] is reported as 387 µM. For the same compound, the IC50 (Dihydrofolate reductase [11]) was 72.5 µM.
`COc1ccc(-c2nc3c(N)nc(N)nc3nc2C(C)C)cc1` showed an IC50 (Dihydrofolate reductase [2]) of 54.5 nM, an MIC90 [3] of 2.9 µM (≈ 0.9 µg/mL) and an IC50 (Dihydrofolate reductase [4]) of 382 nM.
`Cl.NC1=NC2(CCCCC2)N(c2ccc(OCc3cn(CCCOc4ccc5ccc(=O)oc5c4)nn3)cc2)C(N)=N1` gave a half-life at 3 µM [12] of 83.2 min, a Ratio IC50 [13] of 8.95 and an MIC50 [14] of 0.01 µM. It also gave an MIC90 [14] of 0.025 µM, an IC50 (Dihydrofolate reductase [15]) of 12 µM and an HC50 at 24 h [16] of over 100 µM. It also gave a half-life at 3 µM [17] of 271 min, a solubility at 1.5 h [18] of over 100 µM and a CC50 [19] of over 100 µM. It also gave an IC50 (Dihydrofolate reductase [7]) of 1340 nM, a selectivity ratio [20] of over 4000 and a microsomal CLint at 3 µM [21] of 27.8 µL/min/mg. The microsomal CLint at 3 µM [22] was 8.6 µL/min/mg.
`Cl.NC1=NC2(CCCCC2)N(c2ccc(OCc3cn(CCCCOc4ccc5ccc(=O)oc5c4)nn3)cc2)C(N)=N1` showed a half-life at 3 µM [12] of 59 min, a Ratio IC50 [13] of 18.7 and an MIC50 [14] of 0.01 µM. For the same compound, the MIC90 [14] was 0.025 µM, the IC50 (Dihydrofolate reductase [15]) was 15.3 µM and the HC50 at 24 h [16] was over 100 µM. The half-life at 3 µM [17] was 114 min, the solubility at 1.5 h [18] was 95.8 µM and the CC50 [19] was over 100 µM. For the same compound, the IC50 (Dihydrofolate reductase [7]) was 820 nM, the selectivity ratio [20] was over 4000 and the microsomal CLint at 3 µM [21] was 39.2 µL/min/mg. The microsomal CLint at 3 µM [22] was 20.4 µL/min/mg.
`Nc1nc(N)nc(-c2ccc(OCc3ccc(Cl)cc3)cc2)n1` showed an IC50 (Dihydrofolate reductase [8]) of 5.17 µM, an MIC [9] of 1.76 µM (≈ 0.577 µg/mL) and a CC50 [10] of 333 µM. The IC50 (Dihydrofolate reductase [11]) was 83.3 µM.
In the case of `Cl.NC1=NC2(CCCCC2)N(c2ccc(OCc3cn(CCCc4ccccc4)nn3)cc2)C(N)=N1`, the Ratio IC50 [13] is reported as 0.63, the IC50 (Dihydrofolate reductase [15]) is reported as 3.67 µM and the IC50 (Dihydrofolate reductase [7]) is reported as 5820 nM.
With `N#Cc1ccc(Cn2ccc3c4c(N)nc(N)nc4ccc32)cc1` the IC50 (Dihydrofolate reductase [2]) was 10.1 nM, the MIC90 [3] was 0.5 µM (≈ 0.157 µg/mL) and the IC50 (Dihydrofolate reductase [4]) was 6.8 nM.

— ChEMBL document CHEMBL4145451, “1,3,5-triazaspiro[5.5]undeca-2,4-dienes as selective Mycobacterium tuberculosis dihydrofolate reductase inhibitors with potent whole cell activity” (Eur J Med Chem, 2018)
